From ChEMBL document CHEMBL1154352, “Toll-like receptor 7 selective synthetic oligoribonucleotide agonists: synthesis and structure-activity relationship studies” (J Med Chem, 2009)

Key:
[1] = Metabolic stability in human serum assessed as full length product remaining after 10 mins by HPLC; type: ADME, cell-free; conditions: read-out: Stability
Method in brief: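 About 0.5 A260 units compound in 1% human serum in PBS, 37 °C; aliquot taken at 10 min, analysed by anion-exchange HPLC for percent intact full-length product.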

[2] = biological target: T1, Toll-like receptor 8 (Homo sapiens) (UniProt Q9NR97); assay: Activation of human TLR8 expressed in HEK293XL assessed as fold induction of NF-kappaB activity at 50 ug/ml after 18 hrs by reporter gene assay relative to control
T1 sequence (whole entry): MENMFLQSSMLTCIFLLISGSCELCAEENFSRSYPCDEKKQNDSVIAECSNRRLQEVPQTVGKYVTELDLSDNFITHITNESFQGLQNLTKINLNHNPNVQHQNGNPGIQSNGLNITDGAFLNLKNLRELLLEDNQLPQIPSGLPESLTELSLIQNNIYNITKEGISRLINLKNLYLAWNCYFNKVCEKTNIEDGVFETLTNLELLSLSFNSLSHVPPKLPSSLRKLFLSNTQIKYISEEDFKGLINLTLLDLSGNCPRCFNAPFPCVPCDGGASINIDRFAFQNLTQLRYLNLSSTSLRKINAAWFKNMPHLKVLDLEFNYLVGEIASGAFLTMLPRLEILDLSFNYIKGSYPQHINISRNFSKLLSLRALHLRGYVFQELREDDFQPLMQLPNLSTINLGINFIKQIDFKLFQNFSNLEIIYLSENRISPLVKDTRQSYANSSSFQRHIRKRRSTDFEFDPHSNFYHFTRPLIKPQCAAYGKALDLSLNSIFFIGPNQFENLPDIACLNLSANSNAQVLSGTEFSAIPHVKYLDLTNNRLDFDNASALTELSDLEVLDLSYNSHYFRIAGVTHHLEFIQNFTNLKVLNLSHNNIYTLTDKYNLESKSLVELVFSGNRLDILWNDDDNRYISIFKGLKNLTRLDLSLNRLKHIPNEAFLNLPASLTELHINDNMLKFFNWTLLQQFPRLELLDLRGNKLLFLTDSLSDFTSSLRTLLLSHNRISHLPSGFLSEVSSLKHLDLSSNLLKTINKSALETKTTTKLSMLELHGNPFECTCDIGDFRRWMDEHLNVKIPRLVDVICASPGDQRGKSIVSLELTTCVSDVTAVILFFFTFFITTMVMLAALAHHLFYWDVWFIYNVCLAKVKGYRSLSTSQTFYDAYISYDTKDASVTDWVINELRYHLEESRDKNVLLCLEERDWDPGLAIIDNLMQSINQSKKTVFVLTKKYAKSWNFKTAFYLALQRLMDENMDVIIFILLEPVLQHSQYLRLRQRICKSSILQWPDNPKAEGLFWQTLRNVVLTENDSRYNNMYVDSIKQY
Method in brief: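 HEK293 cells stably expressing human TLR7 or TLR8, transiently transfected with SEAP reporter plasmid; medium replaced, SIMRA compounds added, 18 h incubation. Supernatant SEAP measured by QuantiBlue; expressed as fold increase in NF-κB activity over PBS control. Tabulated data at 50 μg/mL, representative of three independent experiments.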

| remaining at 10 min [1] | fold change (FC) [2] | SMILES |
| --- | --- | --- |
| 87% | 1.4 | Nc1ccn([C@@H]2O[C@H](COP(=O)(S)O[C@H]3[C@@H](O)[C@H](n4cnc5c(N)ncnc54)O[C@@H]3CO)[C@@H](OP(=O)(S)OC[C@H]3O[C@@H](n4ccc(=O)[nH]c4=O)[C@H](O)[C@@H]3OP(=O)(S)OC[C@H]3O[C@@H](n4ccc(=O)[nH]c4=O)[C@H](O)[C@@H]3OP(=O)(S)OC[C@H]3O[C@@H](n4ccc5c(=O)[nH]c(N)nc54)[C@H](O)[C@@H]3OP(=O)(S)OC[C@H]3O[C@@H](n4cnc5c(N)ncnc54)[C@H](O)[C@@H]3OP(=O)(S)OC[C@H]3O[C@@H](n4ccc(N)nc4=O)[C@H](O)[C@@H]3OP(=O)(S)OC[C@H]3O[C@@H](n4ccc(=O)[nH]c4=O)[C@H](O)[C@@H]3OP(=O)(S)OC[C@H]3O[C@@H](n4ccc(=O)[nH]c4=O)[C@H](O)[C@@H]3OP(=O)(S)OC[C@H]3O[C@@H](n4ccc5c(=O)[nH]c(N)nc54)[C@H](O)[C@@H]3OP(=O)(S)OC[C@H]3O[C@@H](n4cnc5c(N)ncnc54)[C@H](O)[C@@H]3OP(=O)(S)OCC(O)COP(=O)(S)O[C@H]3[C@@H](O)[C@H](n4cnc5c(N)ncnc54)O[C@@H]3COP(=O)(S)O[C@H]3[C@@H](O)[C@H](n4ccc5c(=O)[nH]c(N)nc54)O[C@@H]3COP(=O)(S)O[C@H]3[C@@H](O)[C@H](n4ccc(=O)[nH]c4=O)O[C@@H]3COP(=O)(S)O[C@H]3[C@@H](O)[C@H](n4ccc(=O)[nH]c4=O)O[C@@H]3COP(=O)(S)O[C@H]3[C@@H](O)[C@H](n4ccc(N)nc4=O)O[C@@H]3COP(=O)(S)O[C@H]3[C@@H](O)[C@H](n4cnc5c(N)ncnc54)O[C@@H]3COP(=O)(S)O[C@H]3[C@@H](O)[C@H](n4ccc5c(=O)[nH]c(N)nc54)O[C@@H]3COP(=O)(S)O[C@H]3[C@@H](O)[C@H](n4ccc(=O)[nH]c4=O)O[C@@H]3COP(=O)(S)O[C@H]3[C@@H](O)[C@H](n4ccc(=O)[nH]c4=O)O[C@@H]3COP(=O)(S)O[C@H]3[C@@H](O)[C@H](n4ccc(N)nc4=O)O[C@@H]3COP(=O)(S)O[C@H]3[C@@H](O)[C@H](n4cnc5c(N)ncnc54)O[C@@H]3CO)[C@H]2O)c(=O)n1 (stereo partly specified) |
| 79% | 0.5 | Nc1ccn([C@@H]2O[C@H](COP(=O)(S)O[C@H]3[C@@H](O)[C@H](n4cnc5c(N)ncnc54)O[C@@H]3COP(=O)(S)O[C@H]3[C@@H](O)[C@H](n4ccc5c(=O)[nH]c(N)nc54)O[C@@H]3COP(=O)(S)O[C@H]3[C@@H](O)[C@H](n4ccc(N)nc4=O)O[C@@H]3COP(=O)(S)O[C@H]3[C@@H](O)[C@H](n4ccc5c(=O)[nH]c(N)nc54)O[C@@H]3COP(=O)(S)O[C@H]3[C@@H](O)[C@H](n4ccc(=O)[nH]c4=O)O[C@@H]3COP(=O)(S)O[C@H]3[C@@H](O)[C@H](n4ccc5c(=O)[nH]c(N)nc54)O[C@@H]3COP(=O)(S)O[C@H]3[C@@H](O)[C@H](n4cnc5c(N)ncnc54)O[C@@H]3COP(=O)(S)O[C@H]3[C@@H](O)[C@H](n4cnc5c(N)ncnc54)O[C@@H]3CO)[C@@H](OP(=O)(S)OC[C@H]3O[C@@H](n4ccc(=O)[nH]c4=O)[C@H](O)[C@@H]3OP(=O)(S)OC[C@H]3O[C@@H](n4ccc(=O)[nH]c4=O)[C@H](O)[C@@H]3OP(=O)(S)OCC(O)COP(=O)(S)O[C@H]3[C@@H](O)[C@H](n4ccc(=O)[nH]c4=O)O[C@@H]3COP(=O)(S)O[C@H]3[C@@H](O)[C@H](n4ccc(=O)[nH]c4=O)O[C@@H]3COP(=O)(S)O[C@H]3[C@@H](O)[C@H](n4ccc(N)nc4=O)O[C@@H]3COP(=O)(S)O[C@H]3[C@@H](O)[C@H](n4cnc5c(N)ncnc54)O[C@@H]3COP(=O)(S)O[C@H]3[C@@H](O)[C@H](n4ccc5c(=O)[nH]c(N)nc54)O[C@@H]3COP(=O)(S)O[C@H]3[C@@H](O)[C@H](n4ccc(N)nc4=O)O[C@@H]3COP(=O)(S)O[C@H]3[C@@H](O)[C@H](n4ccc5c(=O)[nH]c(N)nc54)O[C@@H]3COP(=O)(S)O[C@H]3[C@@H](O)[C@H](n4ccc(=O)[nH]c4=O)O[C@@H]3COP(=O)(S)O[C@H]3[C@@H](O)[C@H](n4ccc5c(=O)[nH]c(N)nc54)O[C@@H]3COP(=O)(S)O[C@H]3[C@@H](O)[C@H](n4cnc5c(N)ncnc54)O[C@@H]3COP(=O)(S)O[C@H]3[C@@H](O)[C@H](n4cnc5c(N)ncnc54)O[C@@H]3CO)[C@H]2O)c(=O)n1 (stereo partly specified) |
| 72% | 1.8 | Nc1ccn([C@@H]2O[C@H](COP(=O)(S)O[C@H]3[C@@H](O)[C@H](n4ccc(N)nc4=O)O[C@@H]3COP(=O)(S)O[C@H]3[C@@H](O)[C@H](n4cnc5c(N)ncnc54)O[C@@H]3COP(=O)(S)O[C@H]3[C@@H](O)[C@H](n4ccc5c(=O)[nH]c(N)nc54)O[C@@H]3COP(=O)(S)O[C@H]3[C@@H](O)[C@H](n4ccc(=O)[nH]c4=O)O[C@@H]3COP(=O)(S)O[C@H]3[C@@H](O)[C@H](n4ccc(=O)[nH]c4=O)O[C@@H]3COP(=O)(S)O[C@H]3[C@@H](O)[C@H](n4ccc(N)nc4=O)O[C@@H]3COP(=O)(S)O[C@H]3[C@@H](O)[C@H](n4cnc5c(N)ncnc54)O[C@@H]3CO)[C@@H](OP(=O)(S)OC[C@H]3O[C@@H](n4ccc(=O)[nH]c4=O)[C@H](O)[C@@H]3OP(=O)(S)OC[C@H]3O[C@@H](n4ccc(=O)[nH]c4=O)[C@H](O)[C@@H]3OP(=O)(S)OC[C@H]3O[C@@H](n4ccc(=O)[nH]c4=O)[C@H](O)[C@@H]3OP(=O)(S)OCC(O)COP(=O)(S)O[C@H]3[C@@H](O)[C@H](n4ccc(=O)[nH]c4=O)O[C@@H]3COP(=O)(S)O[C@H]3[C@@H](O)[C@H](n4ccc(=O)[nH]c4=O)O[C@@H]3COP(=O)(S)O[C@H]3[C@@H](O)[C@H](n4ccc(=O)[nH]c4=O)O[C@@H]3COP(=O)(S)O[C@H]3[C@@H](O)[C@H](n4ccc(N)nc4=O)O[C@@H]3COP(=O)(S)O[C@H]3[C@@H](O)[C@H](n4ccc(N)nc4=O)O[C@@H]3COP(=O)(S)O[C@H]3[C@@H](O)[C@H](n4cnc5c(N)ncnc54)O[C@@H]3COP(=O)(S)O[C@H]3[C@@H](O)[C@H](n4ccc5c(=O)[nH]c(N)nc54)O[C@@H]3COP(=O)(S)O[C@H]3[C@@H](O)[C@H](n4ccc(=O)[nH]c4=O)O[C@@H]3COP(=O)(S)O[C@H]3[C@@H](O)[C@H](n4ccc(=O)[nH]c4=O)O[C@@H]3COP(=O)(S)O[C@H]3[C@@H](O)[C@H](n4ccc(N)nc4=O)O[C@@H]3COP(=O)(S)O[C@H]3[C@@H](O)[C@H](n4cnc5c(N)ncnc54)O[C@@H]3CO)[C@H]2O)c(=O)n1 (stereo partly specified) |
